# The source made the active and inactive calls. The calls are words filed in the database; no cut-off is given here.
# How the values were obtained:
# [1] = molecular target: Receptor-type tyrosine-protein phosphatase F (Homo sapiens, UniProt P10586); assay: Inhibition of membrane proximal catalytic domain of LAR-D1 assessed as p-nitrophenol release from pNPP substrate preincubated for 10 mins
# Method in brief: (§1)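 IC50 values against the PTP panel, with enzymes prepared as described in the supplementary material. Values are means ± SD of two or more experiments.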
# [2] = molecular target: T1, Tyrosine-protein phosphatase non-receptor type 2 (Homo sapiens, UniProt P17706); assay: Inhibition of TC-PTP assessed as p-nitrophenol release from pNPP substrate preincubated for 10 mins; method in brief: as §1
# T1 sequence (P17706 whole entry): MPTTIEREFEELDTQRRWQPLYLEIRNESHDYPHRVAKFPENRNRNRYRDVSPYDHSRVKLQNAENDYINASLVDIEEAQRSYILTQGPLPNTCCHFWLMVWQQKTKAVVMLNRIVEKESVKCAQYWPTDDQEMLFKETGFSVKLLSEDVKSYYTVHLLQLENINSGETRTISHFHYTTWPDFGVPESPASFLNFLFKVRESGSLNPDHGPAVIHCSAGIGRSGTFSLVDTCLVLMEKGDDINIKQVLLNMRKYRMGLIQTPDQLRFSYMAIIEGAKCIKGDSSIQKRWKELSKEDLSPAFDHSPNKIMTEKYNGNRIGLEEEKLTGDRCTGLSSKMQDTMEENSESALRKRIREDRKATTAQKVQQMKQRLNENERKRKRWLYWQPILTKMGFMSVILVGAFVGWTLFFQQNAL
# [3] = molecular target: T2, Tyrosine-protein phosphatase non-receptor type 1 (Homo sapiens, UniProt P18031); assay: Inhibition of PTP1B expressed in Escherichia coli assessed as p-nitrophenol release from pNPP substrate preincubated for 10 mins; method in brief: as §1
# T2 sequence (P18031 whole entry): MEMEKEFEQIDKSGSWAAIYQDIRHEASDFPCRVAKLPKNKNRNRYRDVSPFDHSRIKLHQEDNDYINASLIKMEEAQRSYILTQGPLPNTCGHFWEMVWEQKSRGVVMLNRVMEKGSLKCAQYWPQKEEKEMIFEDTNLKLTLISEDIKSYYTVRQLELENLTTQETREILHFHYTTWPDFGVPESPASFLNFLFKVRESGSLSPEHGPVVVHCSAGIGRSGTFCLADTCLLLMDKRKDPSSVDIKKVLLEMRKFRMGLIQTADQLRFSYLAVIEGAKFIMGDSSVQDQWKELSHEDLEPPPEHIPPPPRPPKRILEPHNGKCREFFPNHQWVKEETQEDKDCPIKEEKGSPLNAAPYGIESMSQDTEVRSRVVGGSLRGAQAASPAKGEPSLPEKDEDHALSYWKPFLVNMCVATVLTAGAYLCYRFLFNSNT
# [4] = molecular target: T3, Peroxisome proliferator-activated receptor gamma (Homo sapiens) (UniProt P37231); assay: Agonist activity at PPARgamma expressed in HepG2 cells co-expressing PPRE assessed as concentration required for maximal activation after 24 hrs by luciferase reporter gene assay; assay type: functional, cell-based
# T3 sequence (whole entry): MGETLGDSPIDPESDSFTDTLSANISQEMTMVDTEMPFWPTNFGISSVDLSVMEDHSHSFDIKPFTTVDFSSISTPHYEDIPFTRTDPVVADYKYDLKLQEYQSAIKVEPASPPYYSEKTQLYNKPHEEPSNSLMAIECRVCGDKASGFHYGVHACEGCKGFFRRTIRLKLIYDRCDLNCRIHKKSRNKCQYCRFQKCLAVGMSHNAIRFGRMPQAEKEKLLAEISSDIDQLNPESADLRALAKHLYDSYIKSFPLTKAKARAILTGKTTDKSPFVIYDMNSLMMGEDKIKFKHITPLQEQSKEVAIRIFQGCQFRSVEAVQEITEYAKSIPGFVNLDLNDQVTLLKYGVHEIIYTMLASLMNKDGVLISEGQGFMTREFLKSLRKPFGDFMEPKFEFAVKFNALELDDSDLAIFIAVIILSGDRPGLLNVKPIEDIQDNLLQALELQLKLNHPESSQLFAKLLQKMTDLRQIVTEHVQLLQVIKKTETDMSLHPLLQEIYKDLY
# Mus musculus [5] = assay: Antidiabetic activity in high fat diet-fed diabetic C57BL/6J Jms Slc mouse model assessed as normalization of blood glucose level at 2.6 mg/day administered with food for 4 weeks measured 90 mins after last dose by glucose tolerance test; assay type: functional, organism-based
# Method in brief: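 Mice were male C57BL/6J Jms Slc, 5 wk old after 1 wk acclimatization. They were fed a 45%-fat HFD for 8 wk, then HFD with compound mixed in (1.0 g/kg diet, about 2.6 mg/day/mouse, 78 mg/day/kg) for 4 wk. Each mouse was fasted 6 h from the start of the light cycle and fasting glucose was measured. Glucose 1.0 g/kg was then given i.p., with readings at 60 and 90 min.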
# [6] = Selectivity ratio of IC50 for yeast PTP1 to IC50 for PTP1B
# Mus musculus [7] = assay: Antiobesity activity in high fat diet-fed diabetic C57BL/6J Jms Slc mouse model assessed as weight gain/kcal at 2.6 mg/day administered with food for 4 weeks; assay type: functional
# Method in brief: (§2)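 DIO male C57BL/6J Jms Slc mice were fed a 45%-fat HFD for 8 wk, then HFD with 0.1% w/w compound in feed (about 2.6 mg/day/mouse) for 4 wk. A 10%-fat LFD lean group ran throughout. Measures were weight gain, feed efficiency (weight gain/kcal ×100), and epididymal and retroperitoneal fat pad weights. n = 8/group; mean ± SEM; one-way ANOVA.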
# Mus musculus [8] = assay: Antiobesity activity in high fat diet-fed diabetic C57BL/6J Jms Slc mouse model assessed as decrease in epididymal fat at 2.6 mg/day administered with food for 4 weeks; assay type: functional; method in brief: as §2
# Mus musculus [9] = assay: Antiobesity activity in high fat diet-fed diabetic C57BL/6J Jms Slc mouse model assessed as reduction in body weight at 2.6 mg/day administered with food for 4 weeks; assay type: functional; method in brief: as §2
# [10] = molecular target: T4, Peroxisome proliferator-activated receptor gamma (Homo sapiens, UniProt P37231); assay: Agonist activity at PPARgamma expressed in HepG2 cells co-expressing PPRE assessed as transcriptional activation after 24 hrs by luciferase reporter gene assay; assay type: functional, cell-based
# T4 sequence (P37231 whole entry): T3 sequence (whole entry)
# Method in brief: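 HepG2 cells were transfected with a PPRE-driven luciferase reporter plus CMV-βGal. The basic luciferase reporter without a PPRE site served as the negative control. Compounds were added 6 h after transfection. Cells were lysed 24 h later. Luciferase activity was read on a luminometer and normalized to β-galactosidase for transfection efficiency. Two independent experiments; error as SEM.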
# Mus musculus [11] = assay: Toxicity in high fat diet-fed diabetic C57BL/6J Jms Slc mouse model assessed as change in weight of lung at 2.6 mg/day administered with food for 4 weeks; assay type: organism-based; details: in vivo, po, 672 h
# Method in brief: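 At the end of the 4 wk in-feed dosing (about 2.6 mg/day/mouse in HFD), liver, kidney and lung weights were compared across the lean LFD, HFD control and treated groups.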
# Receptor-type tyrosine-protein phosphatase F, sequence (P10586 whole entry, the tested form may be a part): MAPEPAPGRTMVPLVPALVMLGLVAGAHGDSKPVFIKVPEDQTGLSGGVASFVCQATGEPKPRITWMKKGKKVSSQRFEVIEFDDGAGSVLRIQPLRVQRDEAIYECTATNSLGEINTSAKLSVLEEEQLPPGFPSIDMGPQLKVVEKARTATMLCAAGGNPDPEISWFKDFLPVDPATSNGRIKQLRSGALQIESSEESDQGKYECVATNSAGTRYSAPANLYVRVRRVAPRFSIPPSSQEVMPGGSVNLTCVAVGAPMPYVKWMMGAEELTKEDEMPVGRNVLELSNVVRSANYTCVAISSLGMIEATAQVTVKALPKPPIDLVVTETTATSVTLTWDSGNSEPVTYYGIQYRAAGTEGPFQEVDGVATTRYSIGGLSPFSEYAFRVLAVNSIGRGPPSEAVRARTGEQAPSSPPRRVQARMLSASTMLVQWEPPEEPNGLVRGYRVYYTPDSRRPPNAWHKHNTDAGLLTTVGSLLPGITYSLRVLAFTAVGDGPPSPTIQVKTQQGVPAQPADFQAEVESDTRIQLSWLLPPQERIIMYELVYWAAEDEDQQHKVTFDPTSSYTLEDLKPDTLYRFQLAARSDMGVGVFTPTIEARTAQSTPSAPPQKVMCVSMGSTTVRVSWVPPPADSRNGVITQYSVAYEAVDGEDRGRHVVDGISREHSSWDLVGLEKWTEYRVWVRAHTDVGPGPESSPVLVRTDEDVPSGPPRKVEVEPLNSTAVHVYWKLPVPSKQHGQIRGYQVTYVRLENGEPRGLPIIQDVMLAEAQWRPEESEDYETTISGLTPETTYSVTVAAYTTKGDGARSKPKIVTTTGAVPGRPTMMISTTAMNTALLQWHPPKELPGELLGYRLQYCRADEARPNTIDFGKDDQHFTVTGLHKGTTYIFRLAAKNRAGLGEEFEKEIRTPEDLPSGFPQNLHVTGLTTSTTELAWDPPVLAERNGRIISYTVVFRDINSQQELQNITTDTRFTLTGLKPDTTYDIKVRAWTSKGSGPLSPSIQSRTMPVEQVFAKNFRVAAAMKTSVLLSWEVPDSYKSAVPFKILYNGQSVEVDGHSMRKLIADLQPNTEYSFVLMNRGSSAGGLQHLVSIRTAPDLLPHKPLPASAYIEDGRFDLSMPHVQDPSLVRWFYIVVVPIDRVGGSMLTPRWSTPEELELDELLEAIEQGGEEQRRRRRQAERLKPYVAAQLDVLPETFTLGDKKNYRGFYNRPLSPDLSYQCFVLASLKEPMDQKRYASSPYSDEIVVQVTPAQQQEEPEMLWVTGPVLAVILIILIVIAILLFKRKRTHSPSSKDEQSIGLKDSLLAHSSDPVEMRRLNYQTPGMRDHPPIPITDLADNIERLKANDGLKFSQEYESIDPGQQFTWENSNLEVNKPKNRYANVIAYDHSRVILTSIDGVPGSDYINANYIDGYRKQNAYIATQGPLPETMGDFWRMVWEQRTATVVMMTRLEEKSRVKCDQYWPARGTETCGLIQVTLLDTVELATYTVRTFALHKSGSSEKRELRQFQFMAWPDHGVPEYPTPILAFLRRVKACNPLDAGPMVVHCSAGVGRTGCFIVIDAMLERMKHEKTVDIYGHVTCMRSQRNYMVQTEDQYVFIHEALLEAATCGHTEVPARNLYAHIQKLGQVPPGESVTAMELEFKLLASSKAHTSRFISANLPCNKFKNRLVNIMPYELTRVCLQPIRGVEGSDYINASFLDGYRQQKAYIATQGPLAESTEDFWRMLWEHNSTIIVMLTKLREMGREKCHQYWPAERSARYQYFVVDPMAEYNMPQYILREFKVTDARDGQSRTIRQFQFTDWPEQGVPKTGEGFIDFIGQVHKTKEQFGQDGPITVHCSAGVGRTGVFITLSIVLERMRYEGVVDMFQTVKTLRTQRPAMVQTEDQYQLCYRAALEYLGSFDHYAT
compound,measurement,setting,value
Cc1ccc(S(=O)(=O)Oc2cc(OCc3ccc(C(F)(F)F)cc3)c(/C=C3\SC(=O)NC3=O)cc2Br)cc1,IC50,[1],> 100000 nM
same,IC50,[2],19000 nM
same,IC50,[3],1300 nM
same,Activity,[4],1.5 µM
same,Activity,Mus musculus [5],Active
same,Ratio IC50,[6],> 10
same,feed efficiency,Mus musculus [7],0.57 g/100 kcal
same,Activity,Mus musculus [8],1.29 g
same,Activity,Mus musculus [9],2 g
same,EC50,[10],340 nM
same,Activity,Mus musculus [11],Non-toxic

# Reference: ChEMBL document CHEMBL1800016, “Novel thiazolidinedione derivatives with anti-obesity effects: dual action as PTP1B inhibitors and PPAR-γ activators” (Bioorg Med Chem Lett, 2010)
